Compound activity: PubChem, Broad Institute
PGC1a acetyl inh – lowers PGC1a acetylation signal in U2OS cells | inhibition, % at 15.6 µM | AlphaScreen anti-acetyl-lysine; with virally co-expressed GCN5 acetyltransferase | AID 651687 | 350,000 compounds, 0.17% hits;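 active = every replicate shows inhibition of at least 40%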
FGF22 binding-1 – shifts melting point of recombinant human FGF22; recombinant FGF22 thermal shift, SYPRO orange fluorescence; percent of sucrose octasulfate shift, DMSO zero; activity (Tm shift, normalised), % at 9.99 µM; 340,000 compounds, 1.5% hits;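 active = mean Tm shift, scaled 0 neutral to 100 positive control, at about 1.3% or above, every replicate too, limit read from the data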
Target sequence (Q9HCT0 whole entry, looked up): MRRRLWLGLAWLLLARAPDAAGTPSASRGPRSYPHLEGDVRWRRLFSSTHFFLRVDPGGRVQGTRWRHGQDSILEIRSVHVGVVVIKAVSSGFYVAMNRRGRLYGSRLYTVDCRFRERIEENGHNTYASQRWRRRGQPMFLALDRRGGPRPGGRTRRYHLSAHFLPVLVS
Env fusion inh – inhibitors of HIV Env-mediated cell fusion; inhibition, % at 12.3 µM; HeLa-JRFL Env/CEM21 cell fusion, luciferase; 360,000 compounds, 1.1% hits; AID 651610;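 active = mean replicate inhibition score of at least 50 and every replicate individually at or above 50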
Cneo AK release – Cryptococcus neoformans lysis via adenylate kinase release. C. neoformans lysis, adenylate kinase release luminescence, 4 h; normalised: neutral wells 0, clomiphene wells 100. lysis activity, % at 15 µM. 360,000 compounds, 0.2% hits;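 active = mean lysis activity across replicates of at least 80%, whatever share of replicates individually reach that level; inactive = mean lysis activity below 80%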
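Material – Cryptococcus neoformans yeast cells · Quantity – 5 × 10^6 yeast cells/mL · Buffer or medium – YPD medium · Compound – single dose · Timing – 4 h static compound exposure, 37 °C, read 1 h post-reagent · Signal – adenylate kinase release luminescence · Read-out basis – lysis from increased AK signal · Benchmarks – Clomiphene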
ERAP1 HTS inh – blocks human ERAP1 aminopeptidase activity; inhibition, % at 10.7 µM; 340,000 compounds, 0.15% hits; recombinant ERAP1, Leu-AMC fluorescence, 60 min; Q9NZ08;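 active = mean replicate inhibition of at least 30%, or all replicates individually reaching that 30% level; inactive = mean below 30% and not every replicate reaching it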
Ecoli rRNA inh – inhibits bacterial ribosomal RNA function over humanized ribosomes. E. coli WT GFP vs humanized-ribosome RFP mutants, fluorescence, 24 h; active compounds read low; DMSO median 0, no signal -100. GFP signal change (wild-type ribosome), % (concentration not given with the values). 350,000 compounds, 1.6% hits. AID 720706;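 active = significant combined selectivity score with lowered wild-type GFP, culture density cut under 30%, mutant RFP and density less affected; inactive = any of these conditions unmet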
FGF22 binding-2 – binders of human FGF22 by thermal shift; shares compounds with FGF22 binding-1; recombinant FGF22 thermal shift, SYPRO orange fluorescence; thermal shift activity, °C (ΔTm) at 38 µM; 1,000 compounds, 2% hits; AID 720646;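 active = fitted rise in melting shift crosses a set limit at or below the top valid dose tested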
FGF22 TSA – binders of human FGF22 by thermal shift; shares compounds with FGF22 binding-1; Thermal shift assay, SYPRO orange, melting temperature shift; Tm shift (activity), % at 38 µM; 50 tested, under 10 active; AID 743017;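 active = compounds whose fitted dose curve of melting temperature shift rises past a set threshold within the tested doses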
SYPRO no-protein – compound-only SYPRO artifact for FGF22 binders; shares compounds with FGF22 binding-1; compound-only SYPRO orange thermal shift counter-screen, no protein; AC50, µM (top dose mostly 38 µM); 1,000 compounds, 2% hits;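 active = rising signal whose fitted curve reaches the 0.54 level within the top valid dose, showing a melting point, actives reach about 13 µM in these data; inactive = the rest, including activity in the opposite direction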; note: value is where the raw curve crosses a fixed level and not half-maximal
Of the large screens only hits and unclear results are named; the others gave an inactive call (follow-up assays come after a bar, where shown). Rows were chosen to be rich in hits. Some 3.5% of all compounds tested hit in one or more screens of this group.

CCCN1C[C@H](C)[C@H](OC)CN(C)C(=O)c2cc(NC(=O)c3cnccn3)ccc2OC[C@@H]1C	FGF22 binding-1 1.4 | FGF22 binding-2 inactive | SYPRO no-protein inactive
FC(F)(F)c1cccc(-c2nn[nH]n2)c1	none (no result: Cneo AK release, ERAP1 HTS inh)
CCC(=O)N(NC1=NS(=O)(=O)c2ccccc21)S(=O)(=O)c1ccc(C)cc1	FGF22 binding-1 1.7 (no result: Cneo AK release) | FGF22 binding-2 inactive | SYPRO no-protein inactive
Cn1c(C(=O)NCCc2c[nH]c3ccccc23)cc2sccc21	FGF22 binding-1 1.6 | FGF22 binding-2 inactive | SYPRO no-protein inactive
CCN1C/C(=C/c2cccs2)c2nc3ccccc3c(C(=O)O)c2C1	FGF22 binding-1 1.8 | FGF22 binding-2 inactive | FGF22 TSA inactive | SYPRO no-protein inactive
O=C(C[C@@H]1C[C@H]2c3cc(NC(=O)C4CCOCC4)ccc3O[C@H]2[C@H](CO)O1)NCC(F)(F)F	none
NNc1ncnc2scc(-c3ccc(Cl)cc3)c12	none (no result: PGC1a acetyl inh)
O=Cc1cc(OCc2ccccc2)ccc1[B-](F)(F)F	FGF22 binding-1 1.5 | FGF22 binding-2 inactive | SYPRO no-protein inactive
Cc1[nH]c(=O)[nH]c(=O)c1S(=O)(=O)Nc1cccc([N+](=O)[O-])c1C	FGF22 binding-1 4.6 | FGF22 binding-2 inactive | SYPRO no-protein inactive
COc1ccc(S(=O)(=O)N2CCC(C(=O)Nc3nccs3)CC2)cc1	none (no result: Ecoli rRNA inh)
COc1ccc(C)cc1NC(=S)NN1CCN(C)CC1	none (no result: Cneo AK release)
O=S(=O)(Nc1cccc(-n2cnnn2)c1)c1ccc(Cl)cc1	FGF22 binding-1 1.7 (no result: PGC1a acetyl inh, Cneo AK release) | FGF22 binding-2 inactive | SYPRO no-protein inactive
COc1ccc(C(=O)Nc2nc(CC(=O)NCCc3ccccc3)cs2)cc1	FGF22 binding-1 2.2 (no result: PGC1a acetyl inh, Cneo AK release) | FGF22 binding-2 inactive | SYPRO no-protein inactive
O=C(N[C@@H]1CC[C@H](CCNC(=O)c2cnccn2)O[C@@H]1CO)c1ccc2c(c1)OCO2	none
CO[C@H]1CN(C)C(=O)c2cc(NC(=O)c3cccc(F)c3)ccc2OC[C@H](C)NC[C@@H]1C	FGF22 binding-1 2.0 (no result: Env fusion inh) | FGF22 binding-2 inactive | SYPRO no-protein inactive
COc1ccc2cc3c(N)nn(C(=O)c4cccc(F)c4)c3nc2c1	Env fusion inh inconclusive (no result: Cneo AK release, ERAP1 HTS inh)
CO[C@@H]1CN(C)C(=O)c2ccc(NC(=O)Nc3ccc(C(F)(F)F)cc3)cc2OC[C@H](C)NC[C@H]1C	none
OC[C@H]1[C@@H](c2ccc(-c3cccnc3)cc2)[C@H]2CN(Cc3ccccn3)CCCCN21	FGF22 binding-1 1.7 (no result: Env fusion inh) | FGF22 binding-2 inactive | SYPRO no-protein inactive
O=C(N/N=C/c1c[nH]c2ccccc12)c1cccc(O)c1	FGF22 binding-1 2.1 | FGF22 binding-2 inactive | FGF22 TSA inactive | SYPRO no-protein inactive
O=C(N/N=C/c1ccsc1)c1c[nH]c2ccccc12	FGF22 binding-1 3.7 (no result: PGC1a acetyl inh) | FGF22 binding-2 inactive | SYPRO no-protein inactive
O=C(CCCOc1ccc(Br)cc1)Nc1ccc(S(=O)(=O)N2CCOCC2)cc1	none (no result: PGC1a acetyl inh)
Cc1onc(-c2ccccc2)c1C(=O)NNC(=S)NC(=O)/C=C/c1ccccc1	none (no result: PGC1a acetyl inh, Env fusion inh, Cneo AK release)
c1ccc(-n2nnnc2SCCCSc2nc3ccccc3s2)cc1	none (no result: Env fusion inh)
Nc1nc(SCC(=O)OCc2ccccc2)[nH]c(=O)c1NC(=O)c1ccco1	none (no result: Env fusion inh)
COC(=O)CNC(=O)COC(=O)/C=C/c1cccs1	none
CC(=O)Nc1ccc2nc(NC(=O)COc3ccc(C)cc3)sc2c1	FGF22 binding-1 1.5 (no result: PGC1a acetyl inh, Cneo AK release, Ecoli rRNA inh) | FGF22 binding-2 inactive | SYPRO no-protein 12µM
CCC(=O)N1CCc2cc(Br)cc(S(=O)(=O)N3CCC(C(=O)NC(C)(C)C)CC3)c21	none
O=C(NCCc1c[nH]c2ccccc12)c1cc2sccc2n1Cc1ccccc1	none (no result: FGF22 binding-1, ERAP1 HTS inh, Ecoli rRNA inh)
CO[C@H]1CN(C)C(=O)c2cc(NC(=O)CC(F)(F)F)ccc2OC[C@@H](C)N(C(C)=O)C[C@H]1C	FGF22 binding-1 23 (no result: Env fusion inh, Cneo AK release) | FGF22 binding-2 inactive | SYPRO no-protein inactive
CCC(=O)N1[C@@H](CO)[C@@H]2c3ccccc3N(S(=O)(=O)c3ccc(F)cc3)C[C@@H]21	FGF22 binding-1 1.4 (no result: Env fusion inh) | FGF22 binding-2 inactive | SYPRO no-protein inactive
Cc1ccc(OCC(=O)N2CC3(C)CC2CC(C)(C)C3)cc1 (stereo unspecified)	none (no result: FGF22 binding-1, ERAP1 HTS inh, Ecoli rRNA inh)
O=C1OC(Oc2ccccc2)(c2ccccc2)c2ccccc21 (stereo unspecified)	none (no result: FGF22 binding-1, ERAP1 HTS inh, Ecoli rRNA inh)
CO[C@@H]1CN(C)C(=O)c2cc(NC(=O)C3CCCC3)ccc2OC[C@H](C)N(CCC(F)(F)F)C[C@H]1C	FGF22 binding-1 9.3 (no result: PGC1a acetyl inh, Env fusion inh) | FGF22 binding-2 inactive | SYPRO no-protein inactive
CC(C)(C)NC(=O)CN(C(=O)CNS(=O)(=O)c1ccc(Cl)cc1)c1ccc2c(c1)OCCO2	FGF22 binding-1 40 (no result: PGC1a acetyl inh) | FGF22 binding-2 inactive | SYPRO no-protein inactive
Clc1ccc(Nc2ccc(NCc3ccccc3)nn2)cc1	FGF22 binding-1 2.3 (no result: PGC1a acetyl inh, Cneo AK release) | FGF22 binding-2 inactive | FGF22 TSA inactive | SYPRO no-protein inactive
CN(Cc1nc(-c2ccncc2)no1)S(=O)(=O)c1ccc(Br)cc1	none (no result: FGF22 binding-1, Env fusion inh, ERAP1 HTS inh, Ecoli rRNA inh)
Cc1ccc(CC(=O)Nc2cccc(S(=O)(=O)N3CCOCC3)c2)cc1	none (no result: PGC1a acetyl inh)
CCCC(=O)Nc1ccc(C(=O)Nc2ccc([N+](=O)[O-])cc2OC)cc1	FGF22 binding-1 1.4 (no result: Cneo AK release) | FGF22 binding-2 inactive | SYPRO no-protein inactive
COc1ccccc1-c1ccc2c(c1)O[C@@H](CN(C)C(=O)Nc1cccc(F)c1)[C@H](C)CN([C@@H](C)CO)S2(=O)=O	FGF22 binding-1 2.0 | FGF22 binding-2 inactive | SYPRO no-protein 11µM
CCOC(=O)c1ccc2c(c1)nc(SCC(=O)c1cc3ccccc3o1)n2CC	none (no result: FGF22 binding-1, ERAP1 HTS inh, Ecoli rRNA inh)
C/C(=N\NC(=O)c1cc(O)ccc1O)c1cccc(NC(=O)c2cccc(Cl)c2)c1	none
CC1Cc2cc(/C(O)=C3/C(=O)C(=O)N(CCN4CCOCC4)C3c3ccc(N(C)C)cc3)ccc2O1 (stereo unspecified)	none
COc1ccccc1NS(=O)(=O)c1cc(C(=O)Nc2ccc(S(=O)(=O)Nc3onc(C)c3C)cc2)ccc1C	FGF22 binding-1 1.8, Ecoli rRNA inh -21 | FGF22 binding-2 inactive | SYPRO no-protein inactive
